The source of these data is PubChem BioAssay.

Activity calls are given as the source filed them.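 How the source made its calls, unless noted: active means GFP response above 150% of the DMSO level; inconclusive means fewer than 70 events counted for a yeast strain; inactive means the rest.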

Assay [1] is described as follows: RPL19A-GFP modulators, yeast TOR pathway, confirmation, cell-based, S. cerevisiae, flow cytometry, cherry picks, mother/daughter gates (AID 2270;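 active means GFP response below 50% of the DMSO control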). The settings on record: S. cerevisiae RPL19A-GFP strain, 3 h, at 10 µM, stronger effect = lower value, 100 = same GFP as DMSO wells. (Flow cytometry measures light scatter and fluorescence of single cells or particles in a stream.)

Assay [2] can be described thus: LAP4-GFP expression modulators in yeast, confirmation, cell-based, cherry picks, flow cytometry, mother/daughter gates (AID 2271;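 active means GFP response above 150% of the DMSO control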;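 further: ratio of sample to DMSO plate mean so 100% equals DMSO level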). Particulars: S. cerevisiae LAP4-GFP strain, 3 h, at 10 µM, stronger effect = higher value, 100 means same as DMSO control. The essentials:
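System: GFP-fusion yeast strain; Incubation: compound exposure 3 h at 30 °C, end-over-end rotation; Measured by: GFP by flow cytometry; Read-out: median GFP fluorescence as percent of plate-mean DMSO wells; Medium: synthetic complete (SC) yeast growth medium; Compound: single test-compound dose, 10 µM final; Benchmarks: DMSO-only negative wells, rapamycin 400 ng/mL positive wells.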

The nature of assay [3]: modulators of MEP2-GFP levels in yeast, confirmation, S. cerevisiae, flow cytometry GFP, cherry picks (AID 2272;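 active means GFP response above 150% of the DMSO control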;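 further: ratio of well signal to plate DMSO mean so 100% equals DMSO level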). Particulars: S. cerevisiae MEP2-GFP strain, 3 h, at 10 µM, stronger effect = higher value.
A short description of assay [4]: AGP1-GFP expression modulators, hit retest, confirmation, cell-based, flow cytometry, S. cerevisiae, cherry picks (AID 2273).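 Further: median GFP channel fluorescence over the whole cell population gate.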 The settings on record: S. cerevisiae AGP1-GFP strain, 3 h, at 10 µM.
Assay [5] can be described thus: modulators of CIT2-GFP expression in yeast, confirmation, S. cerevisiae, GFP fusion, cherry picks, mother/daughter gates (AID 2274). Particulars: S. cerevisiae CIT2-GFP strain, flow cytometry, 3 h, at 10 µM, stronger effect = higher value.
Where [6] appears, read: measured here: daughter cell gate.
Setting [7] is: measured here: mother cell gate.
Setting [8] is: measured here: daughter cell gate response.
The mark [9] stands for this setting: measured here: mother cell gate response.

As to `COc1ccc(/C=C/C(=O)C2C(=O)C=C(C)OC2=O)cc1O` (stereo unspecified), the GFP response vs DMSO in assay [1] is 101% (inactive); in assay [1] (setting [6]), 102%; in assay [1] (setting [7]), 101%; in assay [3], 112% (inactive). Also, the GFP response relative to DMSO in assay [2] is 123% (inactive); in assay [2] (setting [8]) it was 118%; in assay [2] (setting [9]) it was 125%. Also, the GFP response, % of DMSO is 101% (inactive) in assay [4], 101% (inactive) in assay [5], 104% in assay [5] (setting [6]) and 96.8% in assay [5] (setting [7]).
With `O=C(Nc1nc(-c2ccc(Cl)cc2)cs1)c1cccnc1`, the GFP response vs DMSO in assay [1] was 96.8% (inactive); in assay [1] (setting [6]), 87.8%; in assay [1] (setting [7]), 98.3%; in assay [3] it was 99% (inactive). Further, the values for the GFP response relative to DMSO in assay [2], in assay [2] (setting [8]) and in assay [2] (setting [9]) were 105% (inactive), 101% and 104%, respectively. The GFP response, % of DMSO was 99.4% (inactive) in assay [4], 95.9% (inactive) in assay [5], 93.8% in assay [5] (setting [6]) and 95.6% in assay [5] (setting [7]).
Take `COCCNC(=O)/C(C#N)=C/c1c(N2CC(C)OC(C)C2)nc2ccccn2c1=O` (stereo unspecified): the GFP response vs DMSO in assay [1] is 100% (inactive); in assay [1] (setting [6]), 98.6%; in assay [1] (setting [7]), 100%; in assay [3], 103% (inactive). Besides, the results for the GFP response relative to DMSO in assay [2], in assay [2] (setting [8]) and in assay [2] (setting [9]) were 98.2% (inactive), 95.9% and 97.3%, respectively. Also, the GFP response, % of DMSO is 98.8% (inactive) in assay [4], 102% (inactive) in assay [5], 101% in assay [5] (setting [6]) and 101% in assay [5] (setting [7]).
For `CCOC(=O)c1ccc(N=Cc2nc(-c3ccccc3)oc2OC(C)=O)cc1`, the GFP response vs DMSO in assay [1] was 104% (inactive); in assay [1] (setting [6]), 105%; in assay [1] (setting [7]) it was 101%; in assay [3] it was 96.8% (inactive). Also, the GFP response relative to DMSO in assay [2] was 154% (active); in assay [2] (setting [8]) it was 138%; in assay [2] (setting [9]), 170%. In addition, the GFP response, % of DMSO in assay [4] is 92.2% (inactive); in assay [5] it was 93% (inactive); in assay [5] (setting [6]) it was 93.8%; in assay [5] (setting [7]) it was 89.5%.
As for `c1ccc(-c2cccc(-c3ccccn3)n2)nc1`, the GFP response vs DMSO is 92.9% (inactive) in assay [1], 82.8% in assay [1] (setting [6]), 96.9% in assay [1] (setting [7]) and 106% (inactive) in assay [3]. Also, the GFP response relative to DMSO in assay [2] is 258% (active); in assay [2] (setting [8]), 210%; in assay [2] (setting [9]) it was 268%. Also, the GFP response, % of DMSO in assay [4] was 89% (inactive); in assay [5], 97.8% (inactive); in assay [5] (setting [6]), 87.2%; in assay [5] (setting [7]), 100%.
Consider `Oc1c(Br)cc(Br)cc1C=NCc1ccccc1`, for which the GFP response vs DMSO was 101% (inactive) in assay [1], 91.3% in assay [1] (setting [6]), 101% in assay [1] (setting [7]) and 112% (inactive) in assay [3]. For the same molecule, the GFP response relative to DMSO in assay [2] was 135% (inactive); in assay [2] (setting [8]), 105%; in assay [2] (setting [9]), 137%. Further, the GFP response, % of DMSO in assay [4] is 99.7% (inactive); in assay [5] it was 104% (inactive); in assay [5] (setting [6]) it was 108%; in assay [5] (setting [7]), 92.1%.
As to `Cc1onc(-c2c(Cl)cccc2Cl)c1NC(=O)NNc1c(Cl)cncc1Cl`, the GFP response vs DMSO in assay [1] is 99.8% (inactive); in assay [1] (setting [6]) it was 99.4%; in assay [1] (setting [7]), 99.2%; in assay [3] it was 100% (inactive). The GFP response relative to DMSO in assay [2] is 103% (inactive); in assay [2] (setting [8]), 102%; in assay [2] (setting [9]), 100%. Also, the GFP response, % of DMSO is 97.2% (inactive) in assay [4], 99.7% (inactive) in assay [5], 101% in assay [5] (setting [6]) and 97.3% in assay [5] (setting [7]).
On to `Cc1ccc(N2C(=O)c3ccccc3NC2c2ccccc2O)cc1` (stereo unspecified), for which the GFP response vs DMSO in assay [1] is 97.2% (inactive); in assay [1] (setting [6]), 98.1%; in assay [1] (setting [7]), 98.4%; in assay [3], 109% (inactive). The GFP response relative to DMSO in assay [2] is 97.9% (inactive); in assay [2] (setting [8]), 96%; in assay [2] (setting [9]), 96.1%. Besides, the GFP response, % of DMSO is 96.6% (inactive) in assay [4], 103% (inactive) in assay [5], 105% in assay [5] (setting [6]) and 103% in assay [5] (setting [7]).
`O=C(/C(=C/O)N=Nc1ccc(Cl)cc1)c1ccncc1`: the GFP response vs DMSO in assay [1] is 101% (inactive); in assay [1] (setting [6]), 99.3%; in assay [1] (setting [7]) it was 98.8%; in assay [3], 132% (inactive). In addition, the GFP response relative to DMSO is 111% (inactive) in assay [2], 101% in assay [2] (setting [8]) and 115% in assay [2] (setting [9]). Further, the GFP response, % of DMSO in assay [4] was 101% (inactive); in assay [5], 90.3% (inactive); in assay [5] (setting [6]), 88.7%; in assay [5] (setting [7]) it was 88.2%.
In the case of `CCOc1ccc(CNC(=O)CCC(=O)N2Cc3cccc(OC)c3Oc3ncccc32)cc1`, the GFP response vs DMSO was 98.2% (inactive) in assay [1], 98.6% in assay [1] (setting [6]), 99.8% in assay [1] (setting [7]) and 100% (inactive) in assay [3]. Besides, the GFP response relative to DMSO in assay [2] is 97.9% (inactive); in assay [2] (setting [8]), 99.2%; in assay [2] (setting [9]), 96.1%. In addition, the GFP response, % of DMSO was 96.6% (inactive) in assay [4], 101% (inactive) in assay [5], 101% in assay [5] (setting [6]) and 99.7% in assay [5] (setting [7]).
As for `COc1ccccc1-c1nnc(NC(=O)c2ccc(S(=O)(=O)N(C)C)cc2)o1`, the GFP response vs DMSO in assay [1] is 99.2% (inactive); in assay [1] (setting [6]), 98.6%; in assay [1] (setting [7]), 98.7%; in assay [3], 119% (inactive). Also, the GFP response relative to DMSO is 111% (inactive) in assay [2], 112% in assay [2] (setting [8]) and 109% in assay [2] (setting [9]). In addition, the GFP response, % of DMSO in assay [4] was 93.3% (inactive); in assay [5] it was 105% (inactive); in assay [5] (setting [6]) it was 106%; in assay [5] (setting [7]), 106%.
